How the values were obtained:
CYP1A2 [1] = target: T1, CYP1A2 (Homo sapiens, UniProt P05177); assay: Induction of CYP1A2-mediated 7-ethoxyresorufin O-deethylase activity in human hepatocytes at 5 uM after 10 mins by fluorescence assay relative to control; assay type: ADME, cell-based, Hepatocyte; conditions: probe 7-ethoxyresorufin, read-out: FC
T1 sequence (P05177 whole entry): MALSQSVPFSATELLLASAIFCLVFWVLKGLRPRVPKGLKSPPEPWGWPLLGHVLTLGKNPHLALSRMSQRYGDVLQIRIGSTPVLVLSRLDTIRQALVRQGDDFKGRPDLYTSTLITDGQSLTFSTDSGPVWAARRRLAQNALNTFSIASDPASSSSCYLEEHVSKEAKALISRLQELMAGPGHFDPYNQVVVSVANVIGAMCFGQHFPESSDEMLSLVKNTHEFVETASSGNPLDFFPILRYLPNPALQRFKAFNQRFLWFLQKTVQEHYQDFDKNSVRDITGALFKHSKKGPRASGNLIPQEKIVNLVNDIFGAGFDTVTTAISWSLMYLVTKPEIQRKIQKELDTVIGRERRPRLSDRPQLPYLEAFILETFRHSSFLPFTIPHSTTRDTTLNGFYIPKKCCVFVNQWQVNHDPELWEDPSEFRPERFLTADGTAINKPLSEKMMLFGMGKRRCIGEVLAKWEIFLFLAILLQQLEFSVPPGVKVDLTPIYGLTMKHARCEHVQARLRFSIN
Outline: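 Human hepatocytes were treated for 48 h (re-dosed at 24 h), washed, then incubated with 0.5 μM ethoxyresorufin in serum-free medium for 10 min at 37 °C. Resorufin fluorescence read at Ex 530/Em 590 nm. Rate in fluorescence units/min expressed as fold over solvent control.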

CYP1A2 [2] = assay: Induction of CYP1A2 mRNA expression in human hepatocytes at 10 uM relative to control; assay type: ADME, cell-based, Hepatocyte; conditions: read-out: FC
CYP1A2 [3] = assay: Induction of CYP1A2 mRNA expression in rat hepatic microsomes at 30 mg/kg, po QD for 7 days relative to control; assay type: ADME, organism-based, Liver; conditions: read-out: FC
Outline: (§1)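 Male rats dosed orally once daily for 7 days. Hepatic mRNA measured by Taqman and expressed as fold induction versus control animals.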

CYP1A1 [4] = assay: Induction of CYP1A1 mRNA expression in rat hepatic microsomes at 30 mg/kg, po QD for 7 days relative to control; assay type: ADME, organism-based, Liver; conditions: read-out: FC; outline: as §1
CYP1A2 [5] = assay: Induction of CYP1A2 mRNA expression in rat hepatocytes at 10 uM by Taqman analysis relative to control; assay type: ADME, cell-based, Hepatocyte; conditions: read-out: FC
CYP1A1 [6] = assay: Induction of CYP1A1 mRNA expression in rat hepatocytes at 10 uM by Taqman analysis relative to control; assay type: ADME, cell-based, Hepatocyte; conditions: read-out: FC
Rattus norvegicus [7] = assay: Induction of CYP1A2 gene expression in rat hepatic microsomes at 30 to 300 mg/kg, po QD for 7 days; assay type: ADME, organism-based, Liver; conditions: 168 h
Outline: (§2)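 Rats dosed orally once daily for 7 days at 30–300 mg/kg/day, depending on compound. Hepatic AhR-panel gene mRNA (Cyp1a, Nqo1, Ephx1) measured and expressed as fold induction versus control animals.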

CYP1A1 [8] = assay: Induction of CYP1A1 gene expression in rat hepatic microsomes at 30 to 300 mg/kg, po QD for 7 days; assay type: ADME, organism-based, Liver; conditions: read-out: FC
Outline: (§3)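 Rats received oral doses daily for 7 days: 30 and 100 mg/kg, or 30, 100 and 300 mg/kg, depending on compound. Hepatic CYP1A1 mRNA was expressed as fold induction versus control animals.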

Rattus norvegicus [9] = assay: Induction of Nqo1 gene expression in rat hepatic microsomes at 30 to 300 mg/kg, po QD for 7 days; assay type: organism-based, Liver; conditions: 168 h; outline: as §2
Rattus norvegicus [10] = assay: Induction of Ephx1 gene expression in rat hepatic microsomes at 30 to 300 mg/kg, po QD for 7 days; assay type: organism-based, Liver; conditions: 168 h; outline: as §2
Rattus norvegicus [11] = assay: Induction of CYP1A2 gene expression in po dosed rat hepatic microsomes administered po QD for 7 days; assay type: ADME, organism-based, Liver; conditions: 168 h; outline: as §2
Rattus norvegicus [12] = assay: Induction of CYP1A1 gene expression in po dosed rat hepatic microsomes administered po QD for 7 days; assay type: ADME, organism-based, Liver; conditions: 168 h; outline: as §3
Rattus norvegicus [13] = assay: Induction of Nqo1 gene expression in po dosed rat hepatic microsomes administered po QD for 7 days; assay type: organism-based, Liver; conditions: 168 h; outline: as §2
Rattus norvegicus [14] = assay: Induction of Ephx1 gene expression in po dosed rat hepatic microsomes administered po QD for 7 days; assay type: organism-based, Liver; conditions: 168 h; outline: as §2
Cynomolgus monkey [15] = assay: Induction of CYP1A2 gene expression in cynomolgus monkey liver at 30 mg/kg, po QD for 7 days by Taqman analysis; assay type: ADME, organism-based, Macaca fascicularis; conditions: in vivo, 168 h
Outline: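 Cynomolgus monkeys dosed orally at 30 mg/kg daily for 7 days. Liver CYP1A2 mRNA measured by Taqman analysis in treated animals versus vehicle-control animals.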

Cynomolgus monkey [16] = assay: Induction of CYP1A1 gene expression in cynomolgus monkey liver at 30 mg/kg, po QD for 7 days by Taqman analysis; assay type: ADME, organism-based, Macaca fascicularis; conditions: in vivo, 168 h
Outline: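 Cynomolgus monkeys were dosed orally at 30 mg/kg daily. Hepatic CYP1A1 mRNA from treated livers was measured by Taqman and compared with vehicle-control animals.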

[17] = Intrinsic clearance in cynomolgus monkey liver microsomes by LC-MS/MS analysis; assay type: ADME, Macaca fascicularis
Outline: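 Liver microsomes were prepared from control and treated cynomolgus monkeys by differential centrifugation (10 000g, then 105 000g). Compound incubated at 37 °C in 50 mM potassium phosphate pH 7.4 with an NADPH-generating system. Samples taken at 0–30 min, quenched with solvent containing internal standard, and analysed by LC–MS/MS to derive intrinsic clearance.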

Rattus norvegicus [18] = assay: Induction of Nqo1 gene expression in rat hepatic microsomes at 30 to 100 mg/kg, po QD for 7 days; assay type: organism-based, Liver; conditions: 168 h
Rattus norvegicus [19] = assay: Induction of CYP1A2 gene expression in rat hepatic microsomes at 30 to 100 mg/kg, po QD for 7 days; assay type: ADME, organism-based, Liver; conditions: 168 h
CYP1A1 [20] = assay: Induction of CYP1A1 gene expression in rat hepatic microsomes at 30 to 100 mg/kg, po QD for 7 days; assay type: ADME, organism-based, Liver; conditions: read-out: FC
Rattus norvegicus [21] = assay: Induction of Ephx1 gene expression in rat hepatic microsomes at 30 to 100 mg/kg, po QD for 7 days; assay type: organism-based, Liver; conditions: 168 h

Compound: CC(C)Oc1ccc(-c2nc(-c3cccc4c3OCCN(CCCC(=O)O)C4)no2)cc1Cl
- fold induction at 10 min, 5 µM (CYP1A2 [1]): 1.1
- fold induction at 10 µM (CYP1A2 [2]): 0.6
- fold induction at 168 h (CYP1A2 [3]): 8
- fold induction at 168 h (CYP1A1 [4]): 75
- fold induction at 10 µM (CYP1A2 [5]): 3
- fold induction at 10 µM (CYP1A1 [6]): 5
- Activity (Rattus norvegicus [7]): Toxic
- fold induction at 168 h (CYP1A1 [8]): 10000
- Activity (Rattus norvegicus [9]): Toxic
- Activity (Rattus norvegicus [10]): Toxic
- Activity (Rattus norvegicus [11]): Dose-dependent effect
- Activity (Rattus norvegicus [12]): Dose-dependent effect
- Activity (Rattus norvegicus [13]): Dose-dependent effect
- Activity (Rattus norvegicus [14]): Dose-dependent effect

Compound: CC(C)Oc1ccc(-c2nc(-c3ccc4c(c3)CCN(CCCC(=O)O)CC4)no2)cc1C#N
- fold induction at 168 h (CYP1A2 [3]): 2
- fold induction at 168 h (CYP1A1 [4]): 210
- fold induction at 10 µM (CYP1A2 [5]): 2
- fold induction at 10 µM (CYP1A1 [6]): 3
- Activity (Rattus norvegicus [7]): Toxic
- fold induction at 168 h (CYP1A1 [8]): 10000
- Activity (Rattus norvegicus [9]): Toxic
- Activity (Rattus norvegicus [10]): Toxic
- Activity (Rattus norvegicus [11]): Dose-dependent effect
- Activity (Rattus norvegicus [12]): Dose-dependent effect
- Activity (Rattus norvegicus [13]): Dose-dependent effect
- Activity (Rattus norvegicus [14]): Dose-dependent effect

Compound: CC(C)Oc1ccc(-c2nc(-c3cccc4c3cnn4CCC(=O)O)no2)cc1Cl
- fold induction at 10 min, 5 µM (CYP1A2 [1]): 7.7
- fold induction at 10 µM (CYP1A2 [2]): 45
- fold induction at 168 h (CYP1A2 [3]): 2
- fold induction at 168 h (CYP1A1 [4]): 35
- fold induction at 10 µM (CYP1A2 [5]): < 1
- fold induction at 10 µM (CYP1A1 [6]): < 1
- Activity (Cynomolgus monkey [15]): Toxic
- Activity (Cynomolgus monkey [16]): Toxic
- CLint scaled [17]: 11 mL/min/g
- Activity (Rattus norvegicus [18]): Toxic
- Activity (Rattus norvegicus [19]): Toxic
- fold induction at 168 h (CYP1A1 [20]): 10000
- Activity (Rattus norvegicus [21]): Toxic
- Activity (Rattus norvegicus [11]): Dose-dependent effect
- Activity (Rattus norvegicus [12]): Dose-dependent effect
- Activity (Rattus norvegicus [13]): Dose-dependent effect
- Activity (Rattus norvegicus [14]): Dose-dependent effect
